Experimental data taken from ChEMBL document CHEMBL1131440, “Synthesis and potent antifolate activity and cytotoxicity of B-ring deaza analogues of the nonpolyglutamatable dihydrofolate reductase inhibitor Nalpha-(4-amino-4-deoxypteroyl)-Ndelta-hemiphthaloyl- L-ornithine (PT523)” (J Med Chem, 1998).

Tests used:
[1] = system: RPMI-8226; experiment: Compound was evaluated for in vitro activity against RPMI-8226 leukemia cell lines (Human tumor cells ); assay type: functional, cell-based
Method in brief: (§1)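 NCI Developmental Therapeutics Program human tumor cell panel; drug exposure in 96-well plates for the last 48 h of a 72-h incubation, then cells stained for total protein with sulforhodamine B per the standard NCI protocol. Data supplied by NCI.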

[2] = system: LOX IMVI; experiment: Compound was evaluated for in vitro activity against LOXIMV1 Melanoma cell lines (Human tumor cells ); assay type: functional, cell-based
Method in brief: (§2)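 Total protein then stained with sulforhodamine B following the standard NCI protocol. Data supplied by the NCI Developmental Therapeutics Program.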

[3] = system: TK-10; experiment: Compound was evaluated for in vitro activity against TK-10 kidney cell lines (Human tumor cells ); assay type: functional, cell-based; method in brief: as §1
[4] = system: M14; experiment: Compound was evaluated for in vitro activity against M14 Melanoma cell lines (Human tumor cells ); assay type: functional, cell-based; method in brief: as §1
[5] = system: IGROV-1; experiment: Compound was evaluated for in vitro activity against IGROV1 Ovary cell lines (Human tumor cells ); assay type: functional, cell-based; method in brief: as §1
[6] = system: U-251; experiment: Compound was evaluated for in vitro activity against U251 CNS cell lines (Human tumor cells ); assay type: functional, cell-based; method in brief: as §1
[7] = system: NCI-H522; experiment: Compound was evaluated for in vitro activity against NCI-H522 lung cancer cell lines (Human tumor cells ); assay type: functional, cell-based; method in brief: as §1
[8] = system: MCF7; experiment: Compound was evaluated for in vitro activity against MCF-7 breast cancer cell lines (Human tumor cells ); assay type: functional, cell-based; method in brief: as §2
[9] = system: CCRF-CEM; experiment: Compound was evaluated for in vitro activity against CCRF-CEM leukemia cell lines (Human tumor cells ); assay type: functional, cell-based; method in brief: as §1
[10] = system: DU-145; experiment: Compound was evaluated for in vitro activity against DU-145 prostate cell lines (Human tumor cells ); assay type: functional, cell-based; method in brief: as §1
[11] = system: HCT-116; experiment: Compound was evaluated for in vitro activity against HCT116 Colon cell lines (Human tumor cells ); assay type: functional, cell-based; method in brief: as §1
[12] = system: HOP-92; experiment: Compound was evaluated for in vitro activity against HOP-92 lung cancer cell lines (Human tumor cells ); assay type: functional, cell-based; method in brief: as §1
[13] = system: 786-0; experiment: Compound was evaluated for in vitro activity against 786-0 kidney cell lines (Human tumor cells ); assay type: functional, cell-based; method in brief: as §1
[14] = Compound was tested for in vitro antitumor activity, using SCC25 human head and neck squamous carcinoma cells; assay type: functional; settings: SCC-25
Method in brief: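 Clonogenic assay: SCC25 cells exposed to graded drug concentrations for 72 h at 37 °C, 5% CO2, in DMEM with 10% FBS and hydrocortisone ([…]). Then replated as single cells at drug-dependent densities and grown in drug-free medium 10-14 days. Colonies stained with crystal violet; only colonies of ≥50 cells scored. IC50 is mean ± SD of ≥3 assays on different days.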

[15] = system: MOLT-4; experiment: Compound was evaluated for in vitro activity against MOLT-4 leukemia cell lines (Human tumor cells ); assay type: functional, cell-based; method in brief: as §1
[16] = system: ACHN; experiment: Compound was evaluated for in vitro activity against ACHN kidney cell lines (Human tumor cells ); assay type: functional, cell-based; method in brief: as §1
[17] = target: T1, Dihydrofolate reductase (Homo sapiens, UniProt P00374); experiment: Compound was evaluated for the inhibition of Dihydrofolate reductase at concentration ranged from 0.15-0.50 uM
T1 sequence (P00374 whole entry): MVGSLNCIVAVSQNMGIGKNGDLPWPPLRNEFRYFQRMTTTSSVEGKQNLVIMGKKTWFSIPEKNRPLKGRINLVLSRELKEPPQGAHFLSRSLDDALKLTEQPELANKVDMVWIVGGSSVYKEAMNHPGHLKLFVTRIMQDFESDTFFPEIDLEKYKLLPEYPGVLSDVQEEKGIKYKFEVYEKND

[18] = system: Malme-3M; experiment: Compound was evaluated for in vitro activity against MALME-3M Melanoma cell lines (Human tumor cells ); assay type: functional, cell-based; method in brief: as §1
[19] = system: UACC-62; experiment: Compound was evaluated for in vitro activity against UACC-62 Melanoma cell lines (Human tumor cells ); assay type: functional, cell-based; method in brief: as §1
[20] = system: SK-MEL-2; experiment: Compound was evaluated for in vitro activity against SK-MEL-2 Melanoma cell lines (Human tumor cells ); assay type: functional, cell-based; method in brief: as §1
[21] = system: UACC-257; experiment: Compound was evaluated for in vitro activity against UACC-257 Melanoma cell lines (Human tumor cells ); assay type: functional, cell-based; method in brief: as §1
[22] = system: HCC 2998; experiment: Compound was evaluated for in vitro activity against HCC2998 Colon cell lines (Human tumor cells ); assay type: functional, cell-based; method in brief: as §1
[23] = system: EKVX; experiment: Compound was evaluated for in vitro activity against EKVX lung cancer cell lines (Human tumor cells ); assay type: functional, cell-based; method in brief: as §1
[24] = system: K562; experiment: Compound was evaluated for in vitro activity against K562 leukemia cell lines (Human tumor cells ); assay type: functional, cell-based; method in brief: as §1
[25] = system: OVCAR-5; experiment: Compound was evaluated for in vitro activity against OVCAR-5 Ovary cell lines (Human tumor cells ); assay type: functional, cell-based; method in brief: as §1
[26] = system: PC-3; experiment: Compound was evaluated for in vitro activity against PC-3 prostate cell lines (Human tumor cells ); assay type: functional, cell-based; method in brief: as §1
[27] = system: NCI-H23; experiment: Compound was evaluated for in vitro activity against NCI-H23 lung cancer cell lines (Human tumor cells ); assay type: functional, cell-based; method in brief: as §1
[28] = system: SR; experiment: Compound was evaluated for in vitro activity against SR leukemia cell lines (Human tumor cells ); assay type: functional, cell-based; method in brief: as §1
[29] = system: MDA-MB-435; experiment: Compound was evaluated for in vitro activity against MDA-MB-435 breast cancer cell lines (Human tumor cells ); assay type: functional, cell-based; method in brief: as §1
[30] = system: KM12; experiment: Compound was evaluated for in vitro activity against KM-12 Colon cell lines (Human tumor cells ); assay type: functional, cell-based; method in brief: as §1
[31] = system: SF-268; experiment: Compound was evaluated for in vitro activity against SF-268 CNS cell lines (Human tumor cells ); assay type: functional, cell-based; method in brief: as §1
[32] = system: BT-549; experiment: Compound was evaluated for in vitro activity against BT-549 breast cancer cell lines (Human tumor cells ); assay type: functional, cell-based; method in brief: as §1
[33] = system: SF-295; experiment: Compound was evaluated for in vitro activity against SF-295 CNS cell lines (Human tumor cells ); assay type: functional, cell-based; method in brief: as §1
[34] = system: HCT-15; experiment: Compound was evaluated for in vitro activity against HCT-15 Colon cell lines (Human tumor cells ); assay type: functional, cell-based; method in brief: as §1
[35] = system: NCI/ADR-RES; experiment: Compound was evaluated for in vitro activity against NCI/ADR-RES breast cancer cell lines (Human tumor cells ); assay type: functional, cell-based; method in brief: as §2
[36] = system: T47D; experiment: Compound was evaluated for in vitro activity against T-47D breast cancer cell lines (Human tumor cells ); assay type: functional, cell-based; method in brief: as §1
[37] = system: OVCAR-3; experiment: Compound was evaluated for in vitro activity against OVCAR-3 Ovary cell lines (Human tumor cells ); assay type: functional, cell-based; method in brief: as §2
[38] = system: HL-60; experiment: Compound was evaluated for in vitro activity against HL-60(TB) leukemia cell lines (Human tumor cells ); assay type: functional, cell-based; method in brief: as §1
[39] = system: NCI-H226; experiment: Compound was evaluated for in vitro activity against NCI-H226 lung cancer cell lines (Human tumor cells ); assay type: functional, cell-based; method in brief: as §1
[40] = system: SK-MEL-5; experiment: Compound was evaluated for in vitro activity against SK-MEL-5 Melanoma cell lines (Human tumor cells ); assay type: functional, cell-based; method in brief: as §1
[41] = system: SNB-; experiment: Compound was evaluated for in vitro activity against […] CNS cell lines (Human tumor cells ); assay type: functional, cell-based; method in brief: as §1
[42] = system: SF-539; experiment: Compound was evaluated for in vitro activity against SF-539 CNS cell lines (Human tumor cells ); assay type: functional, cell-based; method in brief: as §2
[43] = system: SK-MEL-28; experiment: Compound was evaluated for in vitro activity against SK-MEL28 Melanoma cell lines (Human tumor cells ); assay type: functional, cell-based; method in brief: as §1
[44] = system: A498; experiment: Compound was evaluated for in vitro activity against A498 kidney cell lines (Human tumor cells ); assay type: functional, cell-based; method in brief: as §1
[45] = system: A549; experiment: Compound was evaluated for in vitro activity against A549/ATCC lung cancer cell lines (Human tumor cells )
[46] = system: NCI-H460; experiment: Compound was evaluated for in vitro activity against NCI-H460 lung cancer cell lines (Human tumor cells ); assay type: functional, cell-based; method in brief: as §1
[47] = system: COLO 205; experiment: Compound was evaluated for in vitro activity against COLO 205 Colon cell lines (Human tumor cells ); assay type: functional, cell-based; method in brief: as §2
[48] = system: RXF 393; experiment: Compound was evaluated for in vitro activity against RXF-393 kidney cell lines (Human tumor cells ); assay type: functional, cell-based; method in brief: as §1
[49] = system: OVCAR-4; experiment: Compound was evaluated for in vitro activity against OVCAR-4 Ovary cell lines (Human tumor cells ); assay type: functional, cell-based; method in brief: as §1
[50] = system: OVCAR-8; experiment: Compound was evaluated for in vitro activity against OVCAR-8 Ovary cell lines (Human tumor cells ); assay type: functional, cell-based; method in brief: as §1
[51] = system: Hs-578T; experiment: Compound was evaluated for in vitro activity against Hs 578.T breast cancer cell lines (Human tumor cells ); assay type: functional, cell-based; method in brief: as §1

Cc1c(CNc2ccc(C(=O)NC(CCCNC(=O)c3ccccc3C(=O)O)C(=O)O)cc2)cnc2nc(N)nc(N)c12 (stereo not given)
IC50 [1]: 0.84 nM | IC50 [2]: < 0.1 nM | IC50 [3]: > 1000 nM | IC50 [4]: 0.66 nM | IC50 [5]: 0.52 nM | IC50 [6]: 3.6 nM | IC50 [7]: 1.5 nM | IC50 [8]: 0.7 nM | IC50 [9]: 0.57 nM | IC50 [10]: < 1 nM | IC50 [11]: 0.58 nM | IC50 [12]: > 1000 nM | IC50 [13]: < 0.1 nM | IC50 [14]: 0.72 nM | IC50 [15]: 0.57 nM | IC50 [16]: 0.39 nM | Ki [17]: 0.0004 nM | IC50 [18]: 47 nM | IC50 [19]: 0.4 nM | IC50 [20]: > 1000 nM | IC50 [21]: 470 nM | IC50 [22]: 0.9 nM | IC50 [23]: 2.5 nM | IC50 [24]: < 0.1 nM | IC50 [25]: 200 nM | IC50 [26]: < 0.1 nM | IC50 [27]: 1.5 nM | IC50 [28]: 0.45 nM | IC50 [29]: 0.6 nM | IC50 [30]: 0.52 nM | IC50 [31]: 0.36 nM | IC50 [32]: > 1000 nM | IC50 [33]: 0.59 nM | IC50 [34]: 0.45 nM | IC50 [35]: 0.3 nM | IC50 [36]: > 1000 nM | IC50 [37]: 17 nM | IC50 [38]: < 1 nM | IC50 [39]: 0.62 nM | IC50 [40]: 0.64 nM | IC50 [41]: 2.2 nM | IC50 [42]: 0.46 nM | IC50 [43]: 190 nM | IC50 [44]: > 1000 nM | IC50 [45]: 0.42 nM | IC50 [46]: 0.38 nM | IC50 [47]: 6.7 nM | IC50 [48]: 380 nM | IC50 [49]: > 1000 nM | IC50 [50]: 0.32 nM | IC50 [51]: 100 nM

Nc1nc(N)c2nc(CNc3ccc(C(=O)NC(CCCNC(=O)c4ccccc4C(=O)O)C(=O)O)cc3)cnc2n1 (stereo not given)
IC50 [1]: > 100 nM | IC50 [2]: 0.23 nM | IC50 [3]: 9.6 nM | IC50 [4]: > 100 nM | IC50 [5]: > 100 nM | IC50 [6]: 5.2 nM | IC50 [7]: 6.5 nM | IC50 [9]: 1.5 nM | IC50 [11]: 0.18 nM | IC50 [12]: 7.5 nM | IC50 [13]: 0.5 nM | IC50 [14]: 1.8 nM | IC50 [15]: 5.2 nM | IC50 [16]: 0.81 nM | Ki [17]: 0.00035 nM | IC50 [19]: 0.56 nM | IC50 [20]: > 100 nM | IC50 [21]: 25 nM | IC50 [22]: 1.3 nM | IC50 [24]: 0.3 nM | IC50 [25]: 1 nM | IC50 [26]: > 100 nM | IC50 [27]: 2.6 nM | IC50 [28]: 0.42 nM | IC50 [29]: 3.1 nM | IC50 [30]: 2.2 nM | IC50 [31]: 0.73 nM | IC50 [32]: > 1000 nM | IC50 [33]: 0.51 nM | IC50 [34]: 0.6 nM | IC50 [36]: > 1000 nM | IC50 [37]: 46 nM | IC50 [38]: 0.41 nM | IC50 [39]: > 100 nM | IC50 [40]: 4.7 nM | IC50 [41]: > 100 nM | IC50 [42]: 2.3 nM | IC50 [44]: > 1000 nM | IC50 [45]: 0.57 nM | IC50 [46]: 0.43 nM | IC50 [48]: 8.6 nM | IC50 [49]: > 100 nM | IC50 [50]: 0.53 nM | IC50 [51]: > 100 nM
